Structures are written as SMILES. Bounds are passed on as bounds.

Assay [1] deals with Trichoderma viride. Kind of assay: Antifungal activity against Trichoderma viride using 1 x 10^5 spore/100 uL after 72 hrs by microdilution method. The class given is functional.
The subject of assay [2] is Bacillus thuringiensis. Kind of assay: Antibacterial activity against Bacillus thuringiensis using 1 x 10^4 CFU/ml inoculum after 24 hrs by microdilution method. The class given is functional.
The subject of assay [3] is Escherichia coli. Kind of assay: Antibacterial activity against Escherichia coli using 1 x 10^4 CFU/ml inoculum after 24 hrs by microdilution method. It is filed as functional.
In assay [4] the test system is Staphylococcus aureus. The assay can be described thus: Antibacterial activity against Staphylococcus aureus using 1 x 10^4 CFU/ml inoculum after 24 hrs by microdilution method. It is filed as functional. A general note: In broth dilution the organism is exposed to a series of concentrations in liquid medium.
For assay [5], the system named is Salmonella typhi. Kind of assay: Antibacterial activity against Salmonella typhi using 1 x 10^4 CFU/ml inoculum after 24 hrs by microdilution method. The class given is functional, Salmonella enterica subsp. enterica serovar Typhi.
Assay [6] has as its system Aspergillus fumigatus. Kind of assay: Antifungal activity against Aspergillus fumigatus using 1 x 10^5 spore/100 uL assessed as 99.5% fungal killing of original inoculum after 72 hrs by microdilution method. The class given is functional.
Assay [7] deals with Bacillus subtilis. The assay can be described thus: Antibacterial activity against Bacillus subtilis using 1 x 10^4 CFU/ml inoculum after 24 hrs by microdilution method. It is filed as functional.
For assay [8], the system named is Aspergillus flavus. The assay can be described thus: Antifungal activity against Aspergillus flavus using 1 x 10^5 spore/100 uL assessed as 99.5% fungal killing of original inoculum after 72 hrs by microdilution method. It is filed as functional.
The test system of assay [9] is Trichoderma viride. The assay can be described thus: Antifungal activity against Trichoderma viride using 1 x 10^5 spore/100 uL assessed as 99.5% fungal killing of original inoculum after 72 hrs by microdilution method. It is filed as functional.
For assay [10], the system named is Curvularia australiensis. Kind of assay: Antifungal activity against Drechslera australiensis using 1 x 10^5 spore/100 uL after 72 hrs by microdilution method. The class given is functional.
Assay [11] concerns Curvularia australiensis. The assay can be described thus: Antifungal activity against Drechslera australiensis using 1 x 10^5 spore/100 uL assessed as 99.5% fungal killing of original inoculum after 72 hrs by microdilution method. The class given is functional.
Assay [12] in a line: Antifungal activity against Trichoderma reesei using 1 x 10^5 spore/100 uL assessed as 99.5% fungal killing of original inoculum after 72 hrs by microdilution method. The class given is functional.
In assay [13] the test system is Aspergillus niger. Kind of assay: Antifungal activity against Aspergillus niger using 1 x 10^5 spore/100 uL assessed as 99.5% fungal killing of original inoculum after 72 hrs by microdilution method. The class given is functional.
The test system of assay [14] is Aspergillus fumigatus. The assay can be described thus: Antifungal activity against Aspergillus fumigatus using 1 x 10^5 spore/100 uL after 72 hrs by microdilution method. It is filed as functional.
The test system of assay [15] is Aspergillus niger. Kind of assay: Antifungal activity against Aspergillus niger using 1 x 10^5 spore/100 uL after 72 hrs by microdilution method. The class given is functional.
The subject of assay [16] is Aspergillus flavus. The assay can be described thus: Antifungal activity against Aspergillus flavus using 1 x 10^5 spore/100 uL after 72 hrs by microdilution method. It is filed as functional.
The test system of assay [17] is Pseudomonas aeruginosa. Kind of assay: Antibacterial activity against Pseudomonas aeruginosa using 1 x 10^4 CFU/ml inoculum after 24 hrs by microdilution method. The class given is functional.
The nature of assay [18]: Antifungal activity against Trichoderma reesei using 1 x 10^5 spore/100 uL after 72 hrs by microdilution method. The class given is functional. In outline:
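Spores washed from malt agar cultures with sterile 0.85% saline plus 0.1% Tween 80, adjusted to about 1.0×10^5 per 100 µl well. Compounds from a 1 mg/ml DMSO stock were serially diluted in malt broth with inoculum in 96-well plates and incubated 72 h at 28 °C. MIC is the lowest concentration with no visible growth under a binocular microscope. DMSO served as negative control.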

For assay [19], the system named is Bacillus cereus. The assay can be described thus: Antibacterial activity against Bacillus cereus using 1 x 10^4 CFU/ml inoculum after 24 hrs by microdilution method. It is filed as functional.

Regarding `C/C(=N\NC(=O)C1=C(O)c2ccccc2S(=O)(=O)N1C)c1cccc(O)c1`, the MIC in assay [1] is listed as above 100 ×10⁻² umol; in assay [2], 4.3 ×10⁻² umol; in assay [3], 19.3 ×10⁻² umol; in assay [4], 18.2 ×10⁻² umol; in assay [5], 23.1 ×10⁻² umol; in assay [7], 4.5 ×10⁻² umol. Moreover, the MIC in assay [10] is above 100 ×10⁻² umol; in [14], above 100 ×10⁻² umol; in [15], above 100 ×10⁻² umol; in [16], above 100 ×10⁻² umol; in [17], 21 ×10⁻² umol; in assay [18], above 100 ×10⁻² µmol. Also, the MIC in assay [19] came to 4.2 ×10⁻² umol. The MFC was above 200 ×10⁻² umol in [6]; above 200 ×10⁻² umol in assay [8]; above 200 ×10⁻² umol in assay [9]; above 200 ×10⁻² umol in assay [11]; above 200 ×10⁻² µmol in [12]; above 200 ×10⁻² umol in assay [13].

With `C/C(=N\NC(=O)C1=C(O)c2ccccc2S(=O)(=O)N1C)c1ccc(Cl)cc1`, the MIC in [1] was 67.2 ×10⁻² umol; in assay [2], 12.3 ×10⁻² umol; in [3] it was 31 ×10⁻² umol; in [4] it was 30.9 ×10⁻² umol; in [7], 11.6 ×10⁻² umol; in assay [10], 64.3 ×10⁻² umol. The MIC in assay [14] amounted to 72.6 ×10⁻² umol; in [15], 82 ×10⁻² umol; in [16] it was 81.7 ×10⁻² umol; in [17] it was 32.3 ×10⁻² umol; in [18], 62.2 ×10⁻² µmol; in [19], 11 ×10⁻² umol. The MFC in assay [6] worked out at 143.6 ×10⁻² umol; in [8], 162.3 ×10⁻² umol; in [9] it was 134.4 ×10⁻² umol; in [11], 128.6 ×10⁻² umol; in assay [12] it was 124 ×10⁻² µmol; in [13] it was 166.4 ×10⁻² umol.

Regarding `C/C(=N\NC(=O)C1=C(O)c2ccccc2S(=O)(=O)N1)c1ccccc1Cl`, the MIC amounted to 66.8 ×10⁻² umol in assay [1]; 12.1 ×10⁻² umol in assay [2]; 32.5 ×10⁻² umol in [3]; 31.3 ×10⁻² umol in assay [4]; 11.4 ×10⁻² umol in [7]; 63.8 ×10⁻² umol in assay [10]. Moreover, the MIC in assay [14] is 76.2 ×10⁻² umol; in [15], 89.6 ×10⁻² umol; in assay [16], 87.3 ×10⁻² umol; in assay [18], 61.4 ×10⁻² µmol; in assay [19], 11.5 ×10⁻² umol. For the same molecule, the MFC in assay [6] stood at 150.4 ×10⁻² umol; in [8] it was 164.6 ×10⁻² umol; in assay [9], 123.9 ×10⁻² umol; in assay [11] it was 125.1 ×10⁻² umol; in assay [12] it was 123 ×10⁻² µmol; in assay [13], 179.1 ×10⁻² umol.

In the case of `C/C(=N\NC(=O)C1=C(O)c2ccccc2S(=O)(=O)N1C)c1ccc(Cl)cc1Cl`, the MIC is 62.7 ×10⁻² umol in assay [1]; 61.5 ×10⁻² umol in assay [10]; 67.3 ×10⁻² umol in assay [14]; 74.2 ×10⁻² umol in assay [15]; 71.6 ×10⁻² umol in assay [16]; 59.1 ×10⁻² µmol in assay [18]. The MFC was 134.7 ×10⁻² umol in assay [6]; 143.1 ×10⁻² umol in assay [8]; 125 ×10⁻² umol in assay [9]; 122.7 ×10⁻² umol in [11]; 118 ×10⁻² µmol in assay [12]; 148.3 ×10⁻² umol in assay [13].

On to `C/C(=N\NC(=O)C1=C(O)c2ccccc2S(=O)(=O)N1)c1ccc(Cl)cc1`, for which the MIC in [1] came out at 67.3 ×10⁻² umol; in assay [2] it was 12.3 ×10⁻² umol; in [3], 31.2 ×10⁻² umol; in assay [4] it was 30.8 ×10⁻² umol; in assay [7], 12.5 ×10⁻² umol; in [10] it was 64.4 ×10⁻² umol. Moreover, the MIC in assay [14] is 72.7 ×10⁻² umol; in assay [15] it was 82.9 ×10⁻² umol; in [16], 81.9 ×10⁻² umol; in [17], 32.4 ×10⁻² umol; in assay [18], 62.5 ×10⁻² µmol; in assay [19] it was 11.7 ×10⁻² umol. Further, the MFC in assay [6] amounted to 140.1 ×10⁻² umol; in [8], 163 ×10⁻² umol; in assay [9], 114.7 ×10⁻² umol; in [11] it was 130.5 ×10⁻² umol; in assay [12] it was 125 ×10⁻² µmol; in [13] it was 145.4 ×10⁻² umol.

`C/C(=N\NC(=O)C1=C(O)c2ccccc2S(=O)(=O)N1C)c1ccccc1Cl`: the MIC in [1] is on record as 66.5 ×10⁻² umol; in assay [2], 12 ×10⁻² umol; in assay [3], 31.7 ×10⁻² umol; in assay [4] it was 30.7 ×10⁻² umol; in assay [7] it was 11 ×10⁻² umol; in assay [10], 63.6 ×10⁻² umol. The MIC in assay [14] amounted to 76.1 ×10⁻² umol; in [15], 88.6 ×10⁻² umol; in assay [16], 87.1 ×10⁻² umol; in assay [17], 32.6 ×10⁻² umol; in assay [18], 61.1 ×10⁻² µmol; in assay [19], 10.8 ×10⁻² umol. Besides, the MFC came out at 144.6 ×10⁻² umol in [6]; 170.2 ×10⁻² umol in assay [8]; 133.1 ×10⁻² umol in [9]; 126.5 ×10⁻² umol in assay [11]; 119 ×10⁻² µmol in assay [12]; 167.9 ×10⁻² umol in assay [13].

`C/C(=N\NC(=O)C1=C(O)c2ccccc2S(=O)(=O)N1)c1ccc(Br)cc1`: the MIC in [1] is 74.4 ×10⁻² umol; in assay [10], 77.5 ×10⁻² umol; in assay [14], 85.7 ×10⁻² umol; in assay [15], 96.4 ×10⁻² umol; in assay [16] it was 93.7 ×10⁻² umol; in assay [18], 74.9 ×10⁻² µmol. In addition, the MFC in [6] was found to be 191 ×10⁻² umol; in assay [8], 173.2 ×10⁻² umol; in [9], 188.2 ×10⁻² umol; in [11], 143.9 ×10⁻² umol; in assay [12], 130 ×10⁻² µmol; in assay [13], 188.5 ×10⁻² umol.

For `CN[C@@H]1[C@H](O[C@H]2[C@H](O[C@H]3[C@H](O)[C@@H](O)[C@H](N=C(N)N)[C@@H](O)[C@@H]3N=C(N)N)O[C@@H](C)[C@]2(O)C=O)O[C@@H](CO)[C@H](O)[C@H]1O` [STREPTOMYCIN], the MIC in [2] is 4.4 ×10⁻² umol; in assay [3] it was 16.5 ×10⁻² umol; in [4], 16.5 ×10⁻² umol; in assay [7], 4.2 ×10⁻² umol; in assay [17] it was 16.5 ×10⁻² umol; in assay [19] it was 4.3 ×10⁻² umol.

Consider `NNC(=O)C1=C(O)c2ccccc2S(=O)(=O)N1`, for which the MIC in [1] is above 100 ×10⁻² umol; in assay [10], above 100 ×10⁻² umol; in assay [14] it was above 100 ×10⁻² umol; in assay [15] it was above 100 ×10⁻² umol; in [16], above 100 ×10⁻² umol; in assay [18], above 100 ×10⁻² µmol. The MFC is above 200 ×10⁻² umol in assay [6]; above 200 ×10⁻² umol in assay [8]; above 200 ×10⁻² umol in assay [9]; above 200 ×10⁻² umol in assay [11]; above 200 ×10⁻² µmol in assay [12]; above 200 ×10⁻² umol in assay [13].

`C/C(=N\NC(=O)C1=C(O)c2ccccc2S(=O)(=O)N1C)c1ccc(Cl)c(Cl)c1`: the MIC was determined as 61.2 ×10⁻² umol in assay [1]; 61.5 ×10⁻² umol in assay [10]; 68.1 ×10⁻² umol in assay [14]; 75 ×10⁻² umol in assay [15]; 75 ×10⁻² umol in [16]; 59 ×10⁻² µmol in [18]. The MFC in assay [6] amounted to 136.3 ×10⁻² umol; in [8], 150 ×10⁻² umol; in [9], 122.5 ×10⁻² umol; in assay [11] it was 122.6 ×10⁻² umol; in assay [12], 158 ×10⁻² µmol; in [13], 149.5 ×10⁻² umol.

`c1ccc(-c2ccc(C(c3ccccc3)n3ccnc3)cc2)cc1` (stereo unspecified) [BIFONAZOLE]: the MIC in [1] amounted to 64 ×10⁻² umol; in assay [10] it was 57.5 ×10⁻² umol; in [14], 48 ×10⁻² umol; in assay [15] it was 48 ×10⁻² umol; in assay [16], 48 ×10⁻² umol; in assay [18], 60.2 ×10⁻² µmol. The MFC is 64 ×10⁻² umol in [6]; 64 ×10⁻² umol in assay [8]; 80 ×10⁻² umol in assay [9]; 75 ×10⁻² umol in assay [11]; 78 ×10⁻² µmol in [12]; 64 ×10⁻² umol in assay [13].

The values above are taken from ChEMBL document CHEMBL1781892, “Microwave assisted synthesis and structure-activity relationship of 4-hydroxy-N'-[1-phenylethylidene]-2H/2-methyl-1,2-benzothiazine-3-carbohydrazide 1,1-dioxides as anti-microbial agents” (2011).
